Experimental findings from publication PMC3475971 (Analytical and Bioanalytical Chemistry, 2012) are described below.

Format in all cases: binding
The target of assay [1] is T1, cyclin G-associated kinase (GAK) (Homo sapiens, UniProt O14976).
T1 sequence (O14976 20-347): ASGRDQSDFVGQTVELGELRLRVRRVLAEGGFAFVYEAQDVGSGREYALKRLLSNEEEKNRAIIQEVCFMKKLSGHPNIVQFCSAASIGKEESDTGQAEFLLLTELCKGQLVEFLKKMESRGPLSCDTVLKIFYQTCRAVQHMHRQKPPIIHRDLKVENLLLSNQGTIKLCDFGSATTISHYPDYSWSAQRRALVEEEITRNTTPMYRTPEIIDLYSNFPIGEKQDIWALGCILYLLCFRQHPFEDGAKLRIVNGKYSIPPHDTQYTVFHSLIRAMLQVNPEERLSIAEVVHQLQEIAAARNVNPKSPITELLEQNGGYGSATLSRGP
Description: Fragment screening by zonal weak affinity chromatography.

The target of assay [2] is T1, cyclin G-associated kinase (GAK). The experiment in a line: Frontal affinity chromatography on GAK capillary column. A digest of the protocol: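 Human GAK residues 20–347 expressed in E. coli Rosetta (DE3), Ni-NTA and gel-filtration purified, tag removed with TEV protease, then coupled by reductive amination to aldehyde-silica capillary (100 × 0.5 mm). Frontal analysis: 20 mM ammonium acetate pH 6.8, 18 μL/min, 22 °C. Ligand 0.025–0.750 mM, UV 214 nm; DMSO void marker. Saturation moles versus concentration fitted (one-site plus linear nonspecific) for Btot and KD.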

Assay [3] relates to GAK. Description: Thermal shift assay. As to conditions: thermal shift assay performed as described in [32].

pKd: −log10 of the molar value.

Regarding `Nc1ncnc2c1ncn2[C@@H]1O[C@H](CO)[C@@H](O)[C@H]1O` [adenosine], the negative-log Kd (pKd) in assay [1] was 4.39; in assay [2], 4.20. Turning to `O=c1c(O)c(-c2ccc(O)c(O)c2)oc2cc(O)cc(O)c12` [Quercetin], the “increase of melting temperature (ΔTm) of GAK” value in assay [3] was determined as 9.4 °C.
